The source made the active and inactive calls. No cut-off for these calls is given here. Starred links: 1 amine or outer side, 2 acyl side, 3 side chain; linkers in the order of their positions; H or OH if unused. Positions of bridges follow the written chain, without caps; N, C: chain ends. Non-standard residues stand in square brackets, D forms with d. Residues, ends and D or L forms follow the SMILES beside them. Chains are numbered I, II in the order given. Gly(N-piperonyl) = O=C(O)CNCc1ccc2c(c1)OCO2; N(4-MeOBn)Gly = COc1ccc(CNCC(=O)O)cc1; X1 = COc1cccc(CN(CC(=O)[*:2])[*:1])c1; X2 = CC(CN(CC(=O)[*:2])[*:1])c1ccccc1; X3 = CC(c1ccccc1)N(CC(=O)[*:2])[*:1]
What was measured:
[1] = test system: HCC4017; test: Cytotoxicity against human HCC4017 cells assessed as reduction in cell viability at 20 uM after 24 hrs by MTS assay; assay type: functional, cell-based
In short: (§1)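 HCC4017 cells (RPMI, 5% FBS) and HBEC-3KT normal lung cells (KSFM with recombinant human EGF and bovine pituitary extract) were plated at 10 000 cells/well in triplicate and left to adhere overnight. They were exposed to 1 or 20 μM compound for 24 h. MTS reagent was then added for 2 h and absorbance read at 490 nm. Viability is % of untreated control wells.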

[2] = test system: HCC4017; test: Cytotoxicity against human HCC4017 cells assessed as reduction in cell viability after 24 hrs by MTS assay; assay type: functional, cell-based; details: HCC4017, 24 h
In short: (§2)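 HCC4017 lung cancer cells (RPMI, 5% FBS) were seeded at 10 000 cells/well in triplicate and adhered overnight. Purified compounds were given as a concentration gradient for 24 h. MTS reagent was added for 2 h and absorbance read at 490 nm. IC50 was taken from the viability curves.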

[3] = test system: HCC4017; test: Cytotoxicity against human HCC4017 cells assessed as reduction in cell viability up to 100 uM after 24 hrs by calcein-AM dye based fluorescence assay; assay type: functional; details: in the assay text read “up to 50 uM” for “up to 100 uM”
In short: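 HCC4017 cells were seeded at 10 000 cells/well in triplicate, adhered overnight, and treated with a graded series of compounds for 24 h. Medium was replaced with PBS containing calcein AM (1 mM as printed) for 15 min at room temperature. Fluorescence emission was read at 520 nm.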

[4] = test system: HCC4017; test: Cytotoxicity against human HCC4017 cells assessed as reduction in cell viability at 1 uM after 24 hrs by MTS assay; assay type: functional, cell-based; in short: as §1
[5] = Cytotoxicity against human HBEC3-KT cells assessed as reduction in cell viability at 1 uM after 24 hrs by MTS assay; assay type: cell-based; in short: as §1
[6] = Cytotoxicity against human HBEC3-KT cells assessed as reduction in cell viability at 20 uM after 24 hrs by MTS assay; assay type: cell-based; in short: as §1
[7] = test system: HCC4017; test: Cytotoxicity against human HCC4017 cells assessed as reduction in cell viability up to 100 uM after 24 hrs by MTS assay; assay type: functional, cell-based; details: in the assay text read “up to 50 uM” for “up to 100 uM”; in short: as §2

SMILES | Activity [1] | IC50 [2] [µM] | Activity [3] | Activity [4] | Activity [5] | Activity [6] | Activity [7]
COc1ccc(CN(CC(=O)N(CC(=O)NC(CCCCN)C(=O)NC(CCCCN)C(=O)NC(CCSC)C(=O)NCCCCC(NC(=O)C(CCSC)NC(=O)C(CCCCN)NC(=O)C(CCCCN)NC(=O)CN(CC(C)c2ccccc2)C(=O)CN(Cc2ccc(OC)cc2)C(=O)CN(C(=O)CN(Cc2ccc3c(c2)OCO3)C(=O)CNC(C)c2ccccc2)C(C)c2ccccc2)C(N)=O)CC(C)c2ccccc2)C(=O)CN(C(=O)CN(Cc2ccc3c(c2)OCO3)C(=O)CNC(C)c2ccccc2)C(C)c2ccccc2)cc1 (centres undefined) (I: H-[X3][Gly(N-piperonyl)][X3][N(4-MeOBn)Gly][X2]KKMK-NH2 / II: H-[X3][Gly(N-piperonyl)][X3][N(4-MeOBn)Gly][X2]KKM; amide I:9-II:C; configuration not given here) | Active | 7 to 10 | Active | inactive | Non-Toxic | Non-Toxic | –
COc1ccc(CN(CC(=O)NC(CCC(=O)O)C(=O)NC(CCCCN)C(=O)NC(CCCCN)C(=O)NC(CCSC)C(=O)NCCCCC(NC(=O)C(CCSC)NC(=O)C(CCCCN)NC(=O)C(CCCCN)NC(=O)C(CCC(=O)O)NC(=O)CN(Cc2ccc(OC)cc2)C(=O)CN(C(=O)CN(Cc2ccc3c(c2)OCO3)C(=O)CNC(C)c2ccccc2)C(C)c2ccccc2)C(N)=O)C(=O)CN(C(=O)CN(Cc2ccc3c(c2)OCO3)C(=O)CNC(C)c2ccccc2)C(C)c2ccccc2)cc1 (centres undefined) (I: H-[X3][Gly(N-piperonyl)][X3][N(4-MeOBn)Gly]EKKMK-NH2 / II: H-[X3][Gly(N-piperonyl)][X3][N(4-MeOBn)Gly]EKKM; amide I:9-II:C; configuration not given here) | inactive | – | – | – | – | – | inactive
COc1ccc(CN(CC(=O)N(CC(=O)NC(CCCCN)C(=O)NC(CCCCN)C(=O)NC(CCSC)C(=O)NCCCCC(NC(=O)C(CCSC)NC(=O)C(CCCCN)NC(=O)C(CCCCN)NC(=O)CN(Cc2cccc(OC)c2)C(=O)CN(Cc2ccc(OC)cc2)C(=O)CN(C(=O)CN(Cc2ccc3c(c2)OCO3)C(=O)CNC(C)c2ccccc2)C(C)c2ccccc2)C(N)=O)Cc2cccc(OC)c2)C(=O)CN(C(=O)CN(Cc2ccc3c(c2)OCO3)C(=O)CNC(C)c2ccccc2)C(C)c2ccccc2)cc1 (centres undefined) (I: H-[X3][Gly(N-piperonyl)][X3][N(4-MeOBn)Gly][X1]KKMK-NH2 / II: H-[X3][Gly(N-piperonyl)][X3][N(4-MeOBn)Gly][X1]KKM; amide I:9-II:C; configuration not given here) | Active | 7 to 10 | Active | inactive | Non-Toxic | Non-Toxic | –

Reference: ChEMBL document CHEMBL4257452, “A mini-library system to investigate non-essential residues of lipid-phosphatidylserine (PS) binding peptide-peptoid hybrid PPS1” (Medchemcomm, 2017)
